Data taken from ChEMBL document CHEMBL1134346, “Labeling and evaluation of N-[11C]methylated quinoline-2-carboxamides as potential radioligands for visualization of peripheral benzodiazepine receptors” (J Med Chem, 2001).

How the values were obtained:
Rattus norvegicus [1] = organism: Rattus norvegicus; assay: Tissue (spleen) distribution in Albino male CD rats after 5 minutes expressed as percent of injected dose per gram of organ.; format: ADME, organism-based; settings: in vivo
In short: (§1)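 Male albino CD rats (225-250 g) received the 11C-labelled radioligand in saline by tail-vein injection. Three rats per time point were decapitated under light ether anaesthesia at 5, 15, 30, 60 or 90 min. Blood was collected heparinized and plasma separated by centrifugation. The pituitary was dissected from the brain. Lung, liver (three-lobe pieces) and right deltoid muscle were sampled, washed in cold saline, gamma-counted and weighed. Results are %I.D./g.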

Rattus norvegicus [2] = organism: Rattus norvegicus; assay: Tissue (spleen) distribution in Albino male CD rats after 90 minutes expressed as percent of injected dose per gram of organ.; format: ADME, organism-based; settings: in vivo, 1.5 h
Rattus norvegicus [3] = organism: Rattus norvegicus; assay: Tissue (testicle) distribution in Albino male CD rats after 15 minutes expressed as percent of injected dose per gram of organ.; format: ADME, organism-based; settings: in vivo, 0.25 h; in short: as §1
Rattus norvegicus [4] = organism: Rattus norvegicus; assay: Tissue (testicle) distribution in Albino male CD rats after 5 minutes expressed as percent of injected dose per gram of organ.; format: ADME, organism-based; settings: in vivo; in short: as §1
Rattus norvegicus [5] = organism: Rattus norvegicus; assay: Tissue (kidney) distribution in Albino male CD rats after 60 minutes expressed as percent of injected dose per gram of organ.; format: ADME, organism-based; settings: in vivo, 1 h
In short: (§2)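 Radioligand given in saline into tail vein of male albino CD rats (225-250 g); 100-200 µCi per animal, 1-2 Ci/µmol at injection depending on radioligand. Three rats per time point were decapitated under light ether anaesthesia. Blood, plasma, brain regions and washed organs were weighed and gamma-counted. Uptake is %I.D./g tissue, mean ± SD.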

Rattus norvegicus [6] = organism: Rattus norvegicus; assay: Tissue (kidney) distribution in Albino male CD rats after 90 minutes expressed as percent of injected dose per gram of organ.; format: ADME, organism-based; settings: in vivo, 1.5 h; in short: as §2
Rattus norvegicus [7] = organism: Rattus norvegicus; assay: Tissue (liver) concentration of radioactivity at 30 min post-injection into Albino male CD rats with vehicle.; format: ADME, organism-based; settings: in vivo, 0.5 h
In short: (§3)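 Separate groups of five rats received tail-vein PK 11195 (1.4-1.6 mg; 5 mg/kg) in 30 µL DMSO:EtOH 1:1, or vehicle alone, immediately before iv radioligand (90-170 µCi in saline, 0.9-1 Ci/µmol). Rats were decapitated at 30 min and tissues gamma-counted; values are %I.D./g.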

Rattus norvegicus [8] = organism: Rattus norvegicus; assay: Tissue (liver) distribution in Albino male CD rats after 15 minutes expressed as percent of injected dose per gram of organ.; format: ADME, organism-based; settings: in vivo, 0.25 h; in short: as §2
Rattus norvegicus [9] = organism: Rattus norvegicus; assay: Tissue (liver) distribution in Albino male CD rats after 30 minutes expressed as percent of injected dose per gram of organ.; format: ADME, organism-based; settings: in vivo, 0.5 h; in short: as §1
Rattus norvegicus [10] = organism: Rattus norvegicus; assay: Tissue (liver) distribution in Albino male CD rats after 90 minutes expressed as percent of injected dose per gram of organ.; format: ADME, organism-based; settings: in vivo, 1.5 h; in short: as §1
Rattus norvegicus [11] = organism: Rattus norvegicus; assay: Tissue (lung) concentration of radioactivity at 30 min post-injection into Albino male CD rats with vehicle.; format: ADME, organism-based; settings: in vivo, 0.5 h
In short: (§4)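 Blocking study in male albino CD rats, five per group. Immediately before the 11C radioligand (in saline, i.v. tail vein), rats received 30 µL tail-vein PK 11195 (5 mg/kg; 1.4-1.6 mg) in DMSO:EtOH 1:1, or vehicle. Rats were decapitated at 30 min. Tissues were dissected, washed, gamma-counted and weighed as in the biodistribution study. Results are %I.D./g.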

Rattus norvegicus [12] = organism: Rattus norvegicus; assay: Tissue (lung) distribution in Albino male CD rats after 5 minutes expressed as percent of injected dose per gram of organ.; format: ADME, organism-based; settings: in vivo; in short: as §1
Rattus norvegicus [13] = organism: Rattus norvegicus; assay: Tissue (lung) distribution in Albino male CD rats after 60 minutes expressed as percent of injected dose per gram of organ.; format: ADME, organism-based; settings: in vivo, 1 h; in short: as §1
Rattus norvegicus [14] = organism: Rattus norvegicus; assay: Tissue (lung) distribution in Albino male CD rats after 90 minutes expressed as percent of injected dose per gram of organ.; format: ADME, organism-based; settings: in vivo, 1.5 h; in short: as §1
Rattus norvegicus [15] = organism: Rattus norvegicus; assay: Tissue (blood) distribution in Albino male CD rats after 30 minutes expressed as percent of injected dose per gram of organ.; format: ADME, organism-based; settings: in vivo, 0.5 h; in short: as §2
Rattus norvegicus [16] = organism: Rattus norvegicus; assay: Tissue (blood) distribution in Albino male CD rats after 5 minutes expressed as percent of injected dose per gram of organ.; format: ADME, organism-based; settings: in vivo; in short: as §2
Rattus norvegicus [17] = organism: Rattus norvegicus; assay: Tissue (adrenal gland) concentration of radioactivity at 30 min post-injection into Albino male CD rats with vehicle.; format: ADME, organism-based; settings: in vivo, 0.5 h; in short: as §3
Rattus norvegicus [18] = organism: Rattus norvegicus; assay: Tissue (adrenal gland) distribution in Albino male CD rats after 15 minutes expressed as percent of injected dose per gram of organ.; format: ADME, organism-based; settings: in vivo, 0.25 h; in short: as §2
Rattus norvegicus [19] = organism: Rattus norvegicus; assay: Tissue (adrenal gland) distribution in Albino male CD rats after 60 minutes expressed as percent of injected dose per gram of organ.; format: ADME, organism-based; settings: in vivo, 1 h; in short: as §2
Rattus norvegicus [20] = organism: Rattus norvegicus; assay: Tissue (adrenal gland) distribution in Albino male CD rats after 90 minutes expressed as percent of injected dose per gram of organ.; format: ADME, organism-based; settings: in vivo, 1.5 h; in short: as §2
Rattus norvegicus [21] = organism: Rattus norvegicus; assay: Tissue (spleen) distribution in Albino male CD rats after 15 minutes expressed as percent of injected dose per gram of organ.; format: ADME, organism-based; settings: in vivo, 0.25 h
Rattus norvegicus [22] = organism: Rattus norvegicus; assay: Tissue (muscle) concentration of radioactivity at 30 min post-injection into Albino male CD rats with vehicle.; format: ADME, organism-based; settings: in vivo, 0.5 h; in short: as §4
Rattus norvegicus [23] = organism: Rattus norvegicus; assay: Tissue (cortex) concentration of radioactivity at 30 min post-injection into Albino male CD rats with vehicle.; format: ADME, organism-based; settings: in vivo, 0.5 h; in short: as §3
Rattus norvegicus [24] = organism: Rattus norvegicus; assay: Tissue (cortex) distribution in Albino male CD rats after 5 minutes expressed as percent of injected dose per gram of organ.; format: ADME, organism-based; settings: in vivo; in short: as §2
Rattus norvegicus [25] = organism: Rattus norvegicus; assay: Tissue (cortex) distribution in Albino male CD rats after 60 minutes expressed as percent of injected dose per gram of organ.; format: ADME, organism-based; settings: in vivo, 1 h; in short: as §2
Rattus norvegicus [26] = organism: Rattus norvegicus; assay: Tissue (muscle) distribution in Albino male CD rats after 90 minutes expressed as percent of injected dose per gram of organ.; format: ADME, organism-based; settings: in vivo, 1.5 h; in short: as §1
Rattus norvegicus [27] = organism: Rattus norvegicus; assay: Tissue (pituitary) distribution in Albino male CD rats after 15 minutes expressed as percent of injected dose per gram of organ.; format: ADME, organism-based, Pituitary gland; settings: in vivo, 0.25 h; in short: as §1
Rattus norvegicus [28] = organism: Rattus norvegicus; assay: Tissue (pituitary) distribution in Albino male CD rats after 60 minutes expressed as percent of injected dose per gram of organ.; format: ADME, organism-based, Pituitary gland; settings: in vivo, 1 h; in short: as §1
Rattus norvegicus [29] = organism: Rattus norvegicus; assay: Tissue (pituitary) distribution in Albino male CD rats after 90 minutes expressed as percent of injected dose per gram of organ.; format: ADME, organism-based, Pituitary gland; settings: in vivo, 1.5 h; in short: as §1
Rattus norvegicus [30] = organism: Rattus norvegicus; assay: Tissue (plasma) distribution in Albino male CD rats after 15 minutes expressed as percent of injected dose per gram of organ.; format: ADME, organism-based; settings: in vivo, 0.25 h; in short: as §1
Rattus norvegicus [31] = organism: Rattus norvegicus; assay: Tissue (plasma) distribution in Albino male CD rats after 60 minutes expressed as percent of injected dose per gram of organ.; format: ADME, organism-based; settings: in vivo, 1 h; in short: as §1
Rattus norvegicus [32] = organism: Rattus norvegicus; assay: Tissue (plasma) distribution in Albino male CD rats after 90 minutes expressed as percent of injected dose per gram of organ.; format: ADME, organism-based; settings: in vivo, 1.5 h; in short: as §1
Rattus norvegicus [33] = organism: Rattus norvegicus; assay: Tissue (heart) distribution in Albino male CD rats after 5 minutes expressed as percent of injected dose per gram of organ.; format: ADME, organism-based; settings: in vivo; in short: as §2
Rattus norvegicus [34] = organism: Rattus norvegicus; assay: Tissue (intestine) distribution in Albino male CD rats after 30 minutes expressed as percent of injected dose per gram of organ.; format: ADME, organism-based; settings: in vivo, 0.5 h; in short: as §2
Rattus norvegicus [35] = organism: Rattus norvegicus; assay: Tissue (intestine) distribution in Albino male CD rats after 90 minutes expressed as percent of injected dose per gram of organ.; format: ADME, organism-based; settings: in vivo, 1.5 h; in short: as §2
Rattus norvegicus [36] = organism: Rattus norvegicus; assay: Tissue (kidney) distribution in Albino male CD rats after 15 minutes expressed as percent of injected dose per gram of organ.; format: ADME, organism-based; settings: in vivo, 0.25 h; in short: as §2
Rattus norvegicus [37] = organism: Rattus norvegicus; assay: Tissue (cerebellum) distribution in Albino male CD rats after 15 minutes expressed as percent of injected dose per gram of organ.; format: ADME, organism-based; settings: in vivo, 0.25 h; in short: as §2
Rattus norvegicus [38] = organism: Rattus norvegicus; assay: Tissue (cerebellum) distribution in Albino male CD rats after 30 minutes expressed as percent of injected dose per gram of organ.; format: ADME, organism-based; settings: in vivo, 0.5 h; in short: as §2
Rattus norvegicus [39] = organism: Rattus norvegicus; assay: Tissue (cerebellum) distribution in Albino male CD rats after 90 minutes expressed as percent of injected dose per gram of organ.; format: ADME, organism-based; settings: in vivo, 1.5 h; in short: as §2
[40] = molecular target: Translocator protein (Rattus norvegicus) (UniProt P16257); assay: Tissue (cortex) concentration of radioactivity at 30 min post-injection into Albino male CD rats after pretreatment with cold PK 11195.; format: functional; in short: as §3
Translocator protein (Rattus norvegicus), sequence (P16257 whole entry, looked up): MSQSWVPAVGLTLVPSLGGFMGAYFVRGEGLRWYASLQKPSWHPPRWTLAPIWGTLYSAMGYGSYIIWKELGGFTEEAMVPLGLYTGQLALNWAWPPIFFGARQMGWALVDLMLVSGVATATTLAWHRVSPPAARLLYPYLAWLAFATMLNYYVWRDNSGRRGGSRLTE

I.D./g (Rattus norvegicus [1]): 0.34%
I.D./g (Rattus norvegicus [2]): 0.71%
I.D./g (Rattus norvegicus [3]): 0.09%
I.D./g (Rattus norvegicus [4]): 0.04%
I.D./g (Rattus norvegicus [5]): 0.51%
I.D./g (Rattus norvegicus [6]): 0.46%
I.D./g (Rattus norvegicus [7]): 0.35%
I.D./g (Rattus norvegicus [8]): 0.69%
I.D./g (Rattus norvegicus [9]): 0.55%
I.D./g (Rattus norvegicus [10]): 0.39%
I.D./g (Rattus norvegicus [11]): 0.56%
I.D./g (Rattus norvegicus [12]): 2.37%
I.D./g (Rattus norvegicus [13]): 1.77%
I.D./g (Rattus norvegicus [14]): 1.55%
I.D./g (Rattus norvegicus [15]): 0.11%
I.D./g (Rattus norvegicus [16]): 0.11%
I.D./g (Rattus norvegicus [17]): 1.79%
I.D./g (Rattus norvegicus [18]): 2.53%
I.D./g (Rattus norvegicus [19]): 2.85%
I.D./g (Rattus norvegicus [20]): 2.22%
I.D./g (Rattus norvegicus [21]): 0.75%
I.D./g (Rattus norvegicus [22]): 0.05%
I.D./g (Rattus norvegicus [23]): 0.05%
I.D./g (Rattus norvegicus [24]): 0.1%
I.D./g (Rattus norvegicus [25]): 0.07%
I.D./g (Rattus norvegicus [26]): 0.08%
I.D./g (Rattus norvegicus [27]): 0.27%
I.D./g (Rattus norvegicus [28]): 0.14%
I.D./g (Rattus norvegicus [29]): 0.15%
I.D./g (Rattus norvegicus [30]): 0.09%
I.D./g (Rattus norvegicus [31]): 0.06%
I.D./g (Rattus norvegicus [32]): 0.04%
I.D./g (Rattus norvegicus [33]): 0.68%
I.D./g (Rattus norvegicus [34]): 0.31%
I.D./g (Rattus norvegicus [35]): 0.24%
I.D./g (Rattus norvegicus [36]): 0.73%
I.D./g (Rattus norvegicus [37]): 0.11%
I.D./g (Rattus norvegicus [38]): 0.09%
I.D./g (Rattus norvegicus [39]): 0.06%
I.D./g [40]: < 0.02%
SMILES: CCC(C)N(C)C(=O)c1nc2ccccc2c(-c2ccccc2F)c1C (stereo not given)
